Assay results published in ChEMBL document CHEMBL3259539, “A fragment-based method to discover irreversible covalent inhibitors of cysteine proteases” (J Med Chem, 2014).
The source made the active and inactive calls. The rule behind the calls is not given here.

What was measured:
Papain (Carica papaya) [1] = target: T1, Papain (Carica papaya) (UniProt P00784); assay: Ratio of Kinact to Ki for papain by second-order papain inhibition plot
T1 sequence (whole entry): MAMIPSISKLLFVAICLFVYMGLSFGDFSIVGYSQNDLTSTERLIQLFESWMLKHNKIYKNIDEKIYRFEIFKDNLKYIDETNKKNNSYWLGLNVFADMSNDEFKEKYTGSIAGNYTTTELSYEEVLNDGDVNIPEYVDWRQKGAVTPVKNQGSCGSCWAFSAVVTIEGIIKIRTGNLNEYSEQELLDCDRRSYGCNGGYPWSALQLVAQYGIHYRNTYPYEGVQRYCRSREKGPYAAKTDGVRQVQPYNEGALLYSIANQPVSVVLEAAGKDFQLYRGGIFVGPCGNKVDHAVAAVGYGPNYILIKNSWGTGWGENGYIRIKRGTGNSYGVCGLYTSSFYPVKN
Procedure, shortened: (§1)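 Papain preactivated with 1 mM DTT for 30 min, then 3.84 μM preincubated up to 1 h with varying inhibitor in 50 mM Na3PO4/2 mM EDTA pH 6.2:acetonitrile (4:1). Aliquots taken every 10 min into 400 μM Cbz-Gly-ONp; p-nitrophenol absorbance followed, in duplicate. kobs from ln(% activity) vs time slopes; kinact/KI from kobs vs [I] slope (Kitz–Wilson).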

[2] = target: T2, Human rhinovirus A protease (Human rhinovirus sp.) (UniProt Q4U254); assay: Binding affinity to GST-tagged human rhinovirus 3C protease assessed as labeling after 1 hr
T2 sequence (whole entry): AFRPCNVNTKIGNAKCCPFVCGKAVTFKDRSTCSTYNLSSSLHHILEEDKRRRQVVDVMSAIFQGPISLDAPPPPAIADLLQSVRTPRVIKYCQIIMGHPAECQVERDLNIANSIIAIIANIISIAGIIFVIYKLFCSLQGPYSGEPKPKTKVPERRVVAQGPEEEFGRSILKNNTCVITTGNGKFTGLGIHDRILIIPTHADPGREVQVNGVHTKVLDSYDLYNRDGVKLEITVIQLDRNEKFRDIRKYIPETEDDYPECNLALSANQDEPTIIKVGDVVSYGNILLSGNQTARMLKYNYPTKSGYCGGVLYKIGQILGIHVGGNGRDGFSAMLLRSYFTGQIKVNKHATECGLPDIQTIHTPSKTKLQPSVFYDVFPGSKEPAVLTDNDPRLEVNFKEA
Procedure, shortened: (§2)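 Enzyme at 10 μM (papain; recombinant GST-HRV3C protease; recombinant USP08) in 50 mM HEPES, 150 mM NaCl, 0.1 mM EDTA, pH 7.5, with a 10-fragment mixture at 100 μM each (final) and 1% DMSO. Incubated at 23 °C, 1 h for papain and HRV3C, 4 h for USP08. Gel-filtered, then intact-protein LC/ESI-MS with maximum-entropy deconvolution.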

Papain (Carica papaya) [3] = target: T1, Papain (Carica papaya); assay: Irreversible inhibition of papain after 1 hr incubation at 100 uM by ESI-MS analysis; procedure, shortened: as §2
Papain (Carica papaya) [4] = target: T1, Papain (Carica papaya); assay: Irreversible inhibition of papain after 1 hr incubation at 100 uM by ESI-MS analysis in presence of 10 mM glutathione
Papain (Carica papaya) [5] = target: T1, Papain (Carica papaya); assay: Irreversible inhibition of papain assessed as binding affinity cysteine after 1 hr incubation at 100 uM by ESI-MS analysis
Papain (Carica papaya) [6] = target: T1, Papain (Carica papaya); assay: Irreversible inhibition of papain assessed as binding affinity cysteine after 1 hr incubation at 1 mM by ESI-MS analysis
Papain (Carica papaya) [7] = target: T1, Papain (Carica papaya); assay: Irreversible inhibition of papain assessed as covalent adducts after 16 to 64 hrs incubation at 100 uM by MS analysis
Papain (Carica papaya) [8] = target: T1, Papain (Carica papaya); assay: Inhibition of papain by first-order papain inhibition plot; procedure, shortened: as §1
[9] = target: T3, Ubiquitin carboxyl-terminal hydrolase 8 (Homo sapiens) (UniProt P40818); assay: Binding affinity to deubiquitinase USP08 (unknown origin) assessed as labeling after 4 hrs incubation; procedure, shortened: as §2
T3 sequence (whole entry): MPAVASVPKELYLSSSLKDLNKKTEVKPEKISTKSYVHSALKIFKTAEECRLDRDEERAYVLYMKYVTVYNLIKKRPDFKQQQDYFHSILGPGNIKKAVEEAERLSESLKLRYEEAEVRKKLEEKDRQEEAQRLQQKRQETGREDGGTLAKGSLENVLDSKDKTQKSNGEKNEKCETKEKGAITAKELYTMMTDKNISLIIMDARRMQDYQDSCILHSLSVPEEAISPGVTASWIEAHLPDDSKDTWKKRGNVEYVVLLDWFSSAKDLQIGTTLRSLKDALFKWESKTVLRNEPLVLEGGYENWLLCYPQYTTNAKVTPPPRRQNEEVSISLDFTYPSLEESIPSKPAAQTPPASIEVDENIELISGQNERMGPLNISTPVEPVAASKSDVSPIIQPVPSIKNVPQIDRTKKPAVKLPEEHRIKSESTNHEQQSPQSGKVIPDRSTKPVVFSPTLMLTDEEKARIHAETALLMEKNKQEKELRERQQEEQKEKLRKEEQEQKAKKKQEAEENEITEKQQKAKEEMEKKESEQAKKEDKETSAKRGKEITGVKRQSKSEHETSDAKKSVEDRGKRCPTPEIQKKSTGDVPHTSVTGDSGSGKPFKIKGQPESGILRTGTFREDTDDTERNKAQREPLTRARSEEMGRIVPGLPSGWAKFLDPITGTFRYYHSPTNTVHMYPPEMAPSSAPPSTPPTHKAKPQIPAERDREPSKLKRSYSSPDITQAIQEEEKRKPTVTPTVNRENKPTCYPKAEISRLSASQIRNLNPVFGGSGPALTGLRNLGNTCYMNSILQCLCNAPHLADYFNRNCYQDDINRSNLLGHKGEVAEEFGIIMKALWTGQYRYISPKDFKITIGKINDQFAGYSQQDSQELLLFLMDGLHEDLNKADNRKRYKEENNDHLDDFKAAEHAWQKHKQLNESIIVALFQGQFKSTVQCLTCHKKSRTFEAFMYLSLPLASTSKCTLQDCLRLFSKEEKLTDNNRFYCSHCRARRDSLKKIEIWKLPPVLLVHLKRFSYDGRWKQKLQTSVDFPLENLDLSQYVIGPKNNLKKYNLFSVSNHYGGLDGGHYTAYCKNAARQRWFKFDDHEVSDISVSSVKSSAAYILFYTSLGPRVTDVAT

`COC(=O)/C=C/CNC(=O)c1ccc(C2CCCO2)s1` (configuration not stated) gave a Ratio (Papain (Carica papaya) [1]) of 0.037.
In the case of `COC(=O)/C=C/CNC(=O)c1csc(-c2cccs2)n1`, the Activity [2] is reported as 35%.
With `COC(=O)/C=C/CNC(=O)C1CCN(C(=O)CC(C)C)CC1` the inhibition (Papain (Carica papaya) [3]) was “Active”, the inhibition (Papain (Carica papaya) [4]) was “Active” and the inhibition (Papain (Carica papaya) [5]) was “Active”. The inhibition (Papain (Carica papaya) [6]) was “Active”, the inhibition (Papain (Carica papaya) [7]) was “Active” and the inhibition (Papain (Carica papaya) [8]) was “Active”. For the same molecule, the Ratio (Papain (Carica papaya) [1]) was 0.461 and the Activity [9] was “inactive”.
In the case of `COC(=O)/C=C/CNC(=O)c1sc(-c2ccccc2F)nc1C`, the inhibition (Papain (Carica papaya) [3]) is reported as “Active”, the inhibition (Papain (Carica papaya) [4]) is reported as “Active” and the inhibition (Papain (Carica papaya) [5]) is reported as “Active”. For the same molecule, the inhibition (Papain (Carica papaya) [6]) was “Active”, the inhibition (Papain (Carica papaya) [7]) was “Active” and the inhibition (Papain (Carica papaya) [8]) was “Active”. The Ratio (Papain (Carica papaya) [1]) was 0.409 and the Activity [9] was 30%.
In the case of `COC(=O)/C=C/CNC(=O)[C@@H](CNC(C)=O)Cc1ccccc1`, the Ratio (Papain (Carica papaya) [1]) is reported as 6.58.
`COC(=O)/C=C/CNC(=O)c1cc2cc(Cl)cc(OC)c2o1` gave an Activity [2] of 20%.
Work on `COC(=O)/C=C/CNC(=O)[C@H](CNC(C)=O)Cc1ccccc1` yielded a Ratio (Papain (Carica papaya) [1]) of 0.386.
`COC(=O)/C=C/CNC(=O)c1ccc2ccccc2n1` was tested, and the Activity [2] was 20%.
For `COC(=O)/C=C/CNC(=O)c1cc(-c2ccc(C)cc2)no1`, the inhibition (Papain (Carica papaya) [3]) was “Active”, the inhibition (Papain (Carica papaya) [4]) was “Active” and the inhibition (Papain (Carica papaya) [5]) was “Active”. The inhibition (Papain (Carica papaya) [6]) was “Active”, the inhibition (Papain (Carica papaya) [7]) was “Active” and the inhibition (Papain (Carica papaya) [8]) was “Active”. For the same molecule, the Ratio (Papain (Carica papaya) [1]) was 1.23 and the Activity [9] was “inactive”.
`COC(=O)/C=C/CNC(=O)c1ccccc1NC(=O)Nc1ccc(Cl)cc1` gave an Activity [9] of 30%.
In the case of `COC(=O)/C=C/CNC(=O)[C@@H](CNC(C)=O)CC(C)C`, the Ratio (Papain (Carica papaya) [1]) is reported as 1.1.
